Assay results as given in ChEMBL document CHEMBL4330085, “Peptidomimetic plasmepsin inhibitors with potent anti-malarial activity and selectivity against cathepsin D” (Eur J Med Chem, 2019).
Activity calls are given as the source filed them. No cut-off for these calls is given here.

Experiments:
Plasmepsin 4 = Plasmepsin 4 (Plasmodium falciparum, UniProt Q17SB2); experiment: Inhibition of Plasmodium falciparum plasmepsin 4 using DABCYL-Glu-Arg-Nle-Phe-Leu-Ser-Phe-Pro-EDANS as substrate preincubated for 30 mins followed by substrate addition and measured every min for 8 to 15 mins by FRET assay
Sequence of Plasmepsin 4 (Q17SB2 whole entry): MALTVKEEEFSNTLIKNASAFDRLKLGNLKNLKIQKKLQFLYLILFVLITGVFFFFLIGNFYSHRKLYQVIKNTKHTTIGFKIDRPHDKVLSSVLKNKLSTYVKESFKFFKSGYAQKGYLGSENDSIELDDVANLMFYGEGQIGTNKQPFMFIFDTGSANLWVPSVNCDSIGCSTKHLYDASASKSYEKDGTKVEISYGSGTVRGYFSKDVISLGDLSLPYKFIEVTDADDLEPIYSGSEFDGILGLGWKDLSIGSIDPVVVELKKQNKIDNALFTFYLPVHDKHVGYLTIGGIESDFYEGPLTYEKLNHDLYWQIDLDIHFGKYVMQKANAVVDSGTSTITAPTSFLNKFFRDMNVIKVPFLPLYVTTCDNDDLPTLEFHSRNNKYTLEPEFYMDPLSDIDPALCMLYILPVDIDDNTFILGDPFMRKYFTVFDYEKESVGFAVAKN

Cathepsin D = Cathepsin D (Homo sapiens, UniProt P07339); experiment: Inhibition of human cathepsin D using DABCYL-Glu-Arg-Nle-Phe-Leu-Ser-Phe-Pro-EDANS as substrate preincubated for 30 mins followed by substrate addition and measured every min for 8 to 15 mins by FRET assay
Sequence of Cathepsin D (P07339 65-162 limits assumed): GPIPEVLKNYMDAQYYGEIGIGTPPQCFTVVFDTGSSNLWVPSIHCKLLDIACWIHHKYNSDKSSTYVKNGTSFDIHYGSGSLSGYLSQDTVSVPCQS
Sequence of Cathepsin D (P07339 169-412 limits assumed): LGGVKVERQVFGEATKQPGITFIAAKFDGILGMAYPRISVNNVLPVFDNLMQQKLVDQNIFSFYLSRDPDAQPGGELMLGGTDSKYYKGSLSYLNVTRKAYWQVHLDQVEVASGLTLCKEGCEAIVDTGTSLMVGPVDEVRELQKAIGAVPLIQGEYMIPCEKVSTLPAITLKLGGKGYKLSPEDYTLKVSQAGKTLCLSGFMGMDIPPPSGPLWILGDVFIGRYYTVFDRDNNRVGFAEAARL

Plasmodium falciparum = experiment: Antimalarial activity against blood stage form of Plasmodium falciparum 3D7 infected in erythrocytes after 96 hrs by SYBR Green I dye-based spectrophotometric analysis; type: functional, organism-based; details: 3D7, 96 h
Outline: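 P. falciparum blood-stage growth was read by SYBR Green fluorescence after a 96 h incubation (2 erythrocytic cycles). EC50 values came from triplicate samples in 2 separate biological assays, with a reference inhibitor as positive control.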

Plasmepsin I = Plasmepsin I (Plasmodium falciparum, UniProt P39898); experiment: Inhibition of Plasmodium falciparum plasmepsin 1 using DABCYL-Glu-Arg-Nle-Phe-Leu-Ser-Phe-Pro-EDANS as substrate preincubated for 30 mins followed by substrate addition and measured every min for 8 to 15 mins by FRET assay
Sequence of Plasmepsin I (P39898 whole entry): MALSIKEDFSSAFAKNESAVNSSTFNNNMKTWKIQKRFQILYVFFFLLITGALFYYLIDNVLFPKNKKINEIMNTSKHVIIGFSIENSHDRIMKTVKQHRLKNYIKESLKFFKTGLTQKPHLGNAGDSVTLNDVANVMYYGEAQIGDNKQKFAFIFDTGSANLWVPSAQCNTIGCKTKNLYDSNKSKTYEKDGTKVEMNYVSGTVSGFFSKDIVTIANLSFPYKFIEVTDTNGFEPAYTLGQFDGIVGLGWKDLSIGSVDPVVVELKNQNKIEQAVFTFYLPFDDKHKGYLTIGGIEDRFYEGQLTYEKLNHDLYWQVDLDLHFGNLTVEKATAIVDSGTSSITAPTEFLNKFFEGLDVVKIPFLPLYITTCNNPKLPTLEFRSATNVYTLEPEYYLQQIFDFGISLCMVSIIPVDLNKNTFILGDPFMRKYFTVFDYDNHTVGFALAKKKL

Plasmepsin II = Plasmepsin II (Plasmodium falciparum, UniProt P46925); experiment: Inhibition of Plasmodium falciparum plasmepsin 2 using DABCYL-Glu-Arg-Nle-Phe-Leu-Ser-Phe-Pro-EDANS as substrate preincubated for 30 mins followed by substrate addition and measured every min for 8 to 15 mins by FRET assay
Sequence of Plasmepsin II (P46925 whole entry): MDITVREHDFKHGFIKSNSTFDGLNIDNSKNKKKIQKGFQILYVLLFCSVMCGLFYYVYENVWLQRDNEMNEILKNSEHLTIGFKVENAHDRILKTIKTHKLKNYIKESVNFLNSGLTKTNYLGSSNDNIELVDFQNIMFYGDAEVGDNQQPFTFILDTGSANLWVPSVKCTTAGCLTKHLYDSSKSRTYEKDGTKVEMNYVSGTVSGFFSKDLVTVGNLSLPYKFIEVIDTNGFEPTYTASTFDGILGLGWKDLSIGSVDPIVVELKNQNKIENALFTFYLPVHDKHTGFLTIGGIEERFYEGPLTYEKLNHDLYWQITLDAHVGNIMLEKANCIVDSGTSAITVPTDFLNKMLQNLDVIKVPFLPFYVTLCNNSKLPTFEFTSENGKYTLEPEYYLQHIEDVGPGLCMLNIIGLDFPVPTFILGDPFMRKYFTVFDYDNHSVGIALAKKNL

[1] = biological target: Plasmepsin X (Plasmodium falciparum (isolate 3D7)) (UniProt Q8IAS0); experiment: Inhibition of Plasmodium falciparum plasmepsin 10-mediated SUB1 maturation and egress assessed as enrichment of SUB1 p54 form level at 10 nM after 8 hrs by Western blot analysis
Sequence of Plasmepsin X (Plasmodium falciparum (isolate 3D7)) (Q8IAS0 whole entry): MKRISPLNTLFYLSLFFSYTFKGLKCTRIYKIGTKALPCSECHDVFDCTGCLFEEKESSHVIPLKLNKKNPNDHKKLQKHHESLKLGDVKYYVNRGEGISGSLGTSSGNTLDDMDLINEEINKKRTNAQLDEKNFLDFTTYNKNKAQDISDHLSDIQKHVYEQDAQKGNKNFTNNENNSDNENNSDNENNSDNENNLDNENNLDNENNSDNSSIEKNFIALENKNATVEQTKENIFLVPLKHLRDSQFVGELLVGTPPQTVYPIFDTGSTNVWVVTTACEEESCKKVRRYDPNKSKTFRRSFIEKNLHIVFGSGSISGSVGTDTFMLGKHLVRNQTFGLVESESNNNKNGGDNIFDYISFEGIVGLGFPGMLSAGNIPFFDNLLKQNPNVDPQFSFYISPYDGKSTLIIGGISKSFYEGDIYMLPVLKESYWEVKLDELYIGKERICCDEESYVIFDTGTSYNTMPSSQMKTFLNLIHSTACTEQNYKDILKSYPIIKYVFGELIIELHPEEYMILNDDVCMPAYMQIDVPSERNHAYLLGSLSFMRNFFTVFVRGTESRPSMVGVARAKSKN
Outline: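 Synchronous cultures of immature intracellular parasites were exposed for ~8 h to compound at 10 nM. Controls were vehicle (DMSO, 1% v/v) and a cGMP-dependent protein kinase inhibitor at 2 μM. Parasite extracts were analysed by Western blot with anti-SUB1 antibody, scoring the p54 and p47 forms.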

[2] = biological target: Plasmepsin X (Plasmodium falciparum (isolate 3D7)) (UniProt Q8IAS0); experiment: Inhibition of Plasmodium falciparum plasmepsin 10-mediated SUB1 maturation and egress assessed as reduction in SERA5 P50 level at 10 nM by Western blot analysis

Structure (SMILES) | IC50 (Plasmepsin 4) [nM] | IC50 (Cathepsin D) [nM] | EC50 (Plasmodium falciparum) [nM] | IC50 (Plasmepsin I) [nM] | IC50 (Plasmepsin II) [nM] | inhibition [1] | inhibition [2]
COc1cccc(C(C)(C)NC[C@@H](O)[C@H](Cc2ccccc2)NC(=O)c2cc(C(=O)NCc3ccccc3)cc(N3CCCCC3)c2)c1 | 38 | 220 |  |  |  |  | 
COc1cccc(C(C)(C)NC[C@@H](O)[C@H](Cc2ccccc2)NC(=O)c2cccc(C(=O)NCC(C)(C)C)c2)c1 | 76 | 3800 | 2 | 5600 | 7100 |  | 
COc1cccc(C(C)(C)NC[C@@H](O)[C@H](Cc2ccccc2)NC(=O)c2cc(C(=O)N(CCO)CCO)cc(N3CCCCC3)c2)c1 | 68 | 270 |  |  |  |  | 
COc1cccc(C(C)(C)NC[C@@H](O)[C@H](Cc2ccccc2)NC(=O)c2cccc(C(=O)NCCC(F)(F)F)c2)c1 | 150 | 4900 | 6 | 10300 | 10400 |  | 
CCCN(CCC)C(=O)c1cc(Cl)cc(C(=O)N[C@@H](Cc2ccccc2)[C@H](O)CNC(C)(C)c2cccc(OC)c2)c1 | 8 | 96 |  |  |  |  | 
COc1cccc(C(C)(C)NC[C@@H](O)[C@H](Cc2ccccc2)NC(=O)c2cc(C(=O)NCCCO)cc(N3CCCCC3)c2)c1 | 93 | 2250 |  |  |  |  | 
CCCN(CCC)C(=O)c1cc(C(=O)N[C@@H](Cc2ccccc2)[C@H](O)CNC(C)(C)c2cccc(OC)c2)cc(C(=O)N(CCC)CCC)c1 | 18 | 700 | 6 | 780 | 270 |  | 
CCCN(CCC)C(=O)c1cc(C(=O)N[C@@H](Cc2ccccc2)[C@H](O)CNC(C)(C)c2cccc(OC)c2)cc(C(F)(F)F)c1 | 15 | 67 |  |  |  |  | 
COCCN(CCOC)C(=O)c1cc(C(=O)N[C@@H](Cc2ccccc2)[C@H](O)CNC(C)(C)c2cccc(OC)c2)cc(N2CCCCC2)c1 | 37 | 100 |  |  |  |  | 
COCCNC(=O)c1cc(C(=O)N[C@@H](Cc2ccccc2)[C@H](O)CNC(C)(C)c2cccc(OC)c2)cc(N2CCCCC2)c1 | 50 | 750 |  |  |  |  | 
CCN(CC)C(=O)c1cc(C(=O)N[C@@H](Cc2ccccc2)[C@H](O)CNC(C)(C)c2cccc(OC)c2)cc(N2CCCCC2)c1 | 14 | 250 | 1.5 | 800 | 160 | Active | 
CCCN(CCC)C(=O)c1cc(F)cc(C(=O)N[C@@H](Cc2ccccc2)[C@H](O)CNC(C)(C)c2cccc(OC)c2)c1 | 50 | 1000 | 1.5 | 1100 | 1100 | Active | Active
COc1cccc(C(C)(C)NC[C@@H](O)[C@H](Cc2ccccc2)NC(=O)c2cc(C(=O)NCC(C)(C)OC)cc(N3CCCCC3)c2)c1 | 48 | 2100 | 2 | 7400 | 5400 |  | 
COc1cccc(C(C)(C)NC[C@@H](O)[C@H](Cc2ccccc2)NC(=O)c2cc(C(=O)NCCN(C)C)cc(N3CCCCC3)c2)c1 | 360 | 4800 |  |  |  |  | 
CCCN(CCC)C(=O)c1cccc(C(=O)N[C@@H](Cc2ccccc2)[C@H](O)CNC(C)(C)c2cccc(OC)c2)c1 | 58 | 1150 | 0.3 | 3100 | 1700 | Active | Active
CCCN(CCC)C(=O)c1cc(C#N)cc(C(=O)N[C@@H](Cc2ccccc2)[C@H](O)CNC(C)(C)c2cccc(OC)c2)c1 | 59 | 560 |  |  |  |  | 
COc1cccc(C(C)(C)NC[C@@H](O)[C@H](Cc2ccccc2)NC(=O)c2cc(C(=O)N(CCC(F)(F)F)CCC(F)(F)F)cc(N3CCCCC3)c2)c1 | 210 | 120 |  |  |  |  | 
COc1cccc(C(C)(C)NC[C@@H](O)[C@H](Cc2ccccc2)NC(=O)c2cc(C(=O)NCC(C)(C)C)cc(N3CCCCC3)c2)c1 | 27 | 400 | 6 | 2000 | 850 |  | 
COc1cccc(C(C)(C)NC[C@@H](O)[C@H](Cc2ccccc2)NC(=O)c2cc(C(=O)NCCOC(C)(C)C)cc(N3CCCCC3)c2)c1 | 31 | 150 |  |  |  |  | 
COc1cccc(C(C)(C)NC[C@@H](O)[C@H](Cc2ccccc2)NC(=O)c2cc(C(=O)N(C)C)cc(N3CCCCC3)c2)c1 | 87 | 500 |  |  |  |  | 
COc1cccc(C(C)(C)NC[C@@H](O)[C@H](Cc2ccccc2)NC(=O)c2cc(C(=O)NC(C)(C)CO)cc(N3CCCCC3)c2)c1 | 120 | 1460 |  |  |  |  | 
COc1cccc(C(C)(C)NC[C@@H](O)[C@H](Cc2ccccc2)NC(=O)c2cc(C(=O)NCCC(F)(F)F)cc(N3CCCCC3)c2)c1 | 24 | 580 | 2 | 2500 | 2200 |  | 
COc1cccc(C(C)(C)NC[C@@H](O)[C@H](Cc2ccccc2)NC(=O)c2cc(C(=O)NCC3CC3)cc(N3CCCCC3)c2)c1 | 30 | 760 | 1.8 | 1800 | 500 |  | 
COc1cccc(C(C)(C)NC[C@@H](O)[C@H](Cc2ccccc2)NC(=O)c2cc(C(=O)NCCO)cc(N3CCCCC3)c2)c1 | 210 | 1420 |  |  |  |  | 
COc1cccc(C(C)(C)NC[C@@H](O)[C@H](Cc2ccccc2)NC(=O)c2cc(C(=O)N(CC(C)C)CC(C)C)cc(N3CCCCC3)c2)c1 | 500 | 1300 |  |  |  |  | 
CCCN(CCC)C(=O)c1cc(C)cc(C(=O)N[C@@H](Cc2ccccc2)[C@H](O)CNC(C)(C)c2cccc(OC)c2)c1 | 23 | 210 |  |  |  |  | 
COc1cccc(C(C)(C)NC[C@@H](O)[C@H](Cc2ccccc2)NC(=O)c2cc(C(=O)NCC3CCCCC3)cc(N3CCCCC3)c2)c1 | 90 | 150 |  |  |  |  | 
COc1cccc(C(C)(C)NC[C@@H](O)[C@H](Cc2ccccc2)NC(=O)c2cc(C(=O)NCC(C)(C)O)cc(N3CCCCC3)c2)c1 | 100 | 1660 |  |  |  |  | 
